Hits are enriched below; roughly 4% of the tested compounds scored in any of these assays.
TAAR1 agonist: human TAAR1 agonists, primary screen, Fluo-8 calcium fluorescence, CHO RD-HGA16 cells; vehicle wells 0%, saturating PEA agonist 100%; Trace amine-associated receptor 1 (Homo sapiens), Q96RJ0; activation, % at 3 µM; actives 0.99% (n = 360,000); AID 624467, 2012;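 active means activation above the mean activation of all test compounds in the run plus 3 SD, cut at about 38% in these data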
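Repeats: no replicates (n 1) | Material: CHO-derived RD-HGA16 cells with stable Gα16 and human TAAR1 | Technique: Kinetic Fluo-8 calcium fluorescence | Schedule: 17-24 h seeding, 75 min 37 °C dye, 30 min RT | Evaluation: % activation from peak over basal fluorescence ratio, DMSO-to-PEA scaled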
OX1R antag-1: OX1R (HCRTR1) antagonists, primary screen, fluorescence, CHO/OX1R cells, Fluo-8 calcium, orexin A | Orexin/Hypocretin receptor type 1 (Homo sapiens), O43613 | inhibition, % at 5 µM | actives 0.43% (n = 330,000) | Fluo-8 calcium fluorescence | AID 434989, 2010;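 active means inhibition above its plate's threshold, mean inhibition of all tested compounds on the plate plus 3 SD, cut at about 37% in these data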;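 further: 0% = orexin A challenge wells and 100% = SB-334867-A antagonist wells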
Target sequence (O43613 whole entry, looked up): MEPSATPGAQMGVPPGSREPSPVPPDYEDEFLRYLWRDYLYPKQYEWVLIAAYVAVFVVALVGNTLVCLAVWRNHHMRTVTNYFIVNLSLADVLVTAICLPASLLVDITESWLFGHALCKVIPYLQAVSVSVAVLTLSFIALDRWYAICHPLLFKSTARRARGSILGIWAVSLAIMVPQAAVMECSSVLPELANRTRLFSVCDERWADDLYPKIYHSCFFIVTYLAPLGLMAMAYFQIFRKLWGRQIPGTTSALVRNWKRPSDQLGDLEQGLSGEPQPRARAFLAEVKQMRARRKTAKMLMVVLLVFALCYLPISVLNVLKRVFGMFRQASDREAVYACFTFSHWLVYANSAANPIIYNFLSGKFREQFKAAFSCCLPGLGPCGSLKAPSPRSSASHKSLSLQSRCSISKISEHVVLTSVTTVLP
OX1R antag-2: antagonists of human orexin 1 receptor (OX1R). Orexin/Hypocretin receptor type 1 (Homo sapiens), O43613. OX1R-expressing cells, FRET antagonist read-out. inhibition, % at 6.6 µM. actives 1.8% (n = 330,000). AID 485270, 2010; in the data active means inhibition mostly above about 38%, no sharp cut-off; inactive means mostly below about 40%;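 further: 0% = agonist challenge alone and 100% = reference antagonist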
CHO parental Ca: ATP-evoked calcium signal inhibitors, parental CHO, primary screen, counter-screen for OX1R antagonist project, cell-based, fluorescence, Fluo-8 calcium dye; parental CHO-K1, ATP-induced calcium, Fluo-8 fluorescence; actives 0.63% (n = 330,000); inhibition, % at 5.6 µM;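 active means inhibition above that plate's mean sample inhibition plus 3 SD, cut at about 26% in these data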;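 further: 0% = ATP-challenged DMSO wells and 100% = DMSO wells without ATP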
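Test system: untransfected parental CHO cell line; also added: ATP stimulus; dosing: 5.6 µM, single dose; signal: calcium-sensitive Fluo-8 fluorescence; measure: percent inhibition of ATP-evoked calcium rise, normalized to controls; benchmarks: low control ATP plus DMSO, high control DMSO only; replication: one well per compound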
TAAR1 antagonist: human TAAR1 antagonists, primary screen, Fluo-8 calcium fluorescence, CHO RD-HGA16 cells | antagonist | inhibition, % at 3 µM | actives 1.5% (n = 360,000) | AID 624466, 2012;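 active means inhibition above a per-plate cutoff, the mean inhibition of test compounds on that plate plus 3 SD, cut at about 49% in these data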;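 further: 0% = DMSO plus EC80 beta-PEA response and 100% = DMSO alone without agonist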
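Material: CHO RD-HGA16 cells bearing hTAAR1; compound dosing: one-point dosing, 3 µM nominal final; schedule: dye loading 75 min at 37 °C, then 30 min room temperature; measured by: calcium fluorescence with Fluo-8; control set: vehicle and agonist controls; replication: n of 1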
OX1R HTRF conf: OX1R (HCRTR1) antagonists, confirmation, cell-based, HTRF. shares compounds with OX1R antag-2. OX1R-expressing cells, HTRF antagonist assay. inhibition, % at 6.6 µM. actives 49% (n = 1,800). AID 492964, 2010; in the data active means inhibition above about 55%;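 further: CHO cells expressing OX1R stimulated with orexin A at about EC80; 0% = agonist challenge alone and 100% = reference antagonist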
CHO-K1 HTRF cnt: signal inhibition in parental CHO-K1 cells, counter-screen for OX1R antagonist project, cell-based, HTRF | shares compounds with OX1R antag-2 | HTRF counterscreen | inhibition, % at 6.6 µM | actives 48% (n = 1,800); in the data active means inhibition above about 17%;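 further: 0% = agonist challenge with vehicle and 100% = vehicle alone without agonist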
The depositor's hits bear a star; · = not tested or not shown.

SMILES	TAAR1 agonist	OX1R antag-1	OX1R antag-2	CHO parental Ca	TAAR1 antagonist	OX1R HTRF conf	CHO-K1 HTRF cnt
CC(=O)Nc1ccc2c(c1)c1ccccc1n2C(C)=O	5	0	78*	-12	-6	71*	14
O=C1C(Cl)=C(NCCN2CCCCC2)C(=O)c2ccccc21	·	-11	90*	8	·	68*	71*
O=C(O)c1ccc([N+](=O)[O-])c2c1C(=O)c1ccccc1C2=O	2	13	101*	1	-39	69*	104*
O=[N+]([O-])c1ccc(N2CCCCC2)s1	-1	-4	101*	-13	-17	39	70*
Cn1c(=O)c2c(nc(CCc3ccccc3)n2C)n(C)c1=O	1	·	·	·	8	·	·
COC(=O)[C@]12CCCCC=C1N(Cc1cccc3ccccc13)C(=O)[C@H](CC(=O)NCC13CC4CC(CC(C4)C1)C3)C2	3	·	·	·	-39	·	·
CCOC(=O)CN1C=C(c2ccc3ccccc3n2)C(C[N+](=O)[O-])c2ccccc21 (stereo not drawn)	·	-20	117*	-21	·	55*	67*
CCOC(=O)N1CCN(C2=C(NS(=O)(=O)c3ccc(C)cc3)C(=O)c3ccccc3C2=O)CC1	-4	-28	83*	-23	-29	58*	91*
CC1CCC(NC(=O)c2[nH]c(C(F)(F)F)nc2-c2ccccc2)CC1 (stereo not drawn)	6	·	·	·	0	·	·
Cn1ccnc1Sc1cc(NCCCO)c([N+](=O)[O-])c2nonc12	1	0	83*	8	-7	51	78*
Cn1c(CNC(=O)CCNC(=O)c2cccc(Br)c2)cc(=O)n(C)c1=O	2	-19	17	-8	-22	·	·
Cc1cc(O)ccc1NC(=O)CCN1C(=O)c2ccc([N+](=O)[O-])cc2C1=O	0	6	151*	6	-8	69*	74*
COc1cc2c(cc1OC)-c1cc3ccc4c(c3c[n+]1CC2)OCO4	7	0	79*	-6	10	54	75*
CCOC(=O)Cn1nnc(-c2ccc([N+](=O)[O-])cc2)n1	0	6	96*	11	-9	37	32*
COc1ccc(-c2cc3cc(OC)c(OC)cc3c(C)n2)cc1	-2	-14	16	-20	-28	·	·
COC(=O)C1=C(C)N(C)C(=NCc2ccc3c(c2)OCO3)NC1c1cccc(F)c1 (stereo not drawn)	1	·	·	·	-9	·	·
O=C(CSCc1ccccc1)NCCc1ccc(F)cc1	-1	-27	14	-13	18	·	·
O=C(N[C@H](C(=O)N1CCC[C@H]1C(=O)NC1CCCC1)c1ccccc1)C1CCCC1	1	·	·	·	-24	·	·
COc1cccc(C(C)(O)c2nc(-c3cccc(C(C)C)c3)cs2)c1 (stereo not drawn)	-1	·	·	·	25	·	·
O=C(CCSCc1ccc(Cl)cc1)NCCc1ccccc1	2	-24	16	-18	5	·	·
COC(=O)CN1C(=O)N/C(=C/c2ccccc2OC)C1=O	-1	-17	119*	-5	1	19	6
NS(=O)(=O)c1ccc(CNC(=O)c2cc(-c3ccccn3)nc3ccc(Cl)cc23)cc1	1	4	84*	-8	3	59*	5
CCOC(=O)C1=C(C)N(C)C(C)=C(C(=O)OCC)C1c1ccsc1	3	-37	19	-30	-24	·	·
Nc1c(N=Nc2ccccc2F)c(=O)[nH]n1-c1ccccc1	2	22	86*	-9	17	67*	12
Cc1cc(C)n2[nH]c(=O)c(N=Nc3ccccc3)c2n1	5	-10	188*	-1	-16	46	86*
SMILES	TAAR1 agonist	OX1R antag-1	OX1R antag-2	CHO parental Ca	TAAR1 antagonist	OX1R HTRF conf	CHO-K1 HTRF cnt
COC(=O)c1cc2c(c3c4ccccc4n(S(=O)(=O)c4cccc(C)c4)c13)C(=O)N(C)C2	-2	·	·	·	-11	·	·
O=C(Nc1cccnc1)c1ccc([N+](=O)[O-])o1	0	-1	79*	-3	8	58*	88*
Cc1ccc(N(CC(=O)Nc2ccc3c(c2)OCCO3)S(C)(=O)=O)cc1	8	-18	11	-20	-4	·	·
CCOc1ccccc1N(CC(=O)NCCSc1ccccn1)S(=O)(=O)c1ccccc1	8	16	80*	-37	47	77*	8
C=CCNC(=O)CN1N=C(c2ccc(C)cc2)CCC1=O	10	-14	13	-13	-3	·	·
Cc1cccc(NC(=O)C2CCCN(S(=O)(=O)c3cccc4nsnc34)C2)n1 (stereo not drawn)	3	-21	84*	-27	9	35	18*
C=CCSc1nnc2c(n1)OC(c1cccnc1)Nc1ccccc1-2 (stereo not drawn)	13	-4	78*	-12	-2	22	8
Cn1c2ccc(F)cc2c2nc3ccccc3nc21	9	17	87*	-12	-18	91*	-4
COc1ccc(-n2c(C)cc(/C=N/Nc3nnc(C)n3N)c2C)cc1	0	-13	108*	-16	-5	22	14
COc1ccc(-c2ccc3c(n2)CCCN3S(=O)(=O)c2c(C)noc2C)cc1	0	·	·	·	-7	·	·
O=C(C1CCCO1)N1CCN(S(=O)(=O)c2cccc3nsnc23)CC1 (stereo not drawn)	1	-12	96*	-8	2	41	56*
Oc1ccccc1C=NC(N=Cc1ccccc1O)c1ccccc1O (stereo not drawn)	3	·	·	·	11	·	·
CCOC(=O)C1CCCN(C(=O)Cc2ccc(C)cc2)C1 (stereo not drawn)	5	-10	17	-10	10	·	·
O=C(COC(=O)c1cc(S(=O)(=O)Nc2ccccc2Cl)ccc1O)Nc1nc2ccccc2s1	3	·	·	·	13	·	·
COc1ccc2ccc3c(c2c1)N=CC1(O3)N(C)c2ccccc2C1(C)C (stereo not drawn)	·	-28	28	-27	·	·	·
